The term Ki denotes a measure of affinity in units of concentration, obtained from inhibition or displacement.

A value given as a limit tells only on which side of the number the result lay.

One assay deals with T1, Coagulation factor VII (Homo sapiens, UniProt P08709).
T1 sequence (P08709 whole entry): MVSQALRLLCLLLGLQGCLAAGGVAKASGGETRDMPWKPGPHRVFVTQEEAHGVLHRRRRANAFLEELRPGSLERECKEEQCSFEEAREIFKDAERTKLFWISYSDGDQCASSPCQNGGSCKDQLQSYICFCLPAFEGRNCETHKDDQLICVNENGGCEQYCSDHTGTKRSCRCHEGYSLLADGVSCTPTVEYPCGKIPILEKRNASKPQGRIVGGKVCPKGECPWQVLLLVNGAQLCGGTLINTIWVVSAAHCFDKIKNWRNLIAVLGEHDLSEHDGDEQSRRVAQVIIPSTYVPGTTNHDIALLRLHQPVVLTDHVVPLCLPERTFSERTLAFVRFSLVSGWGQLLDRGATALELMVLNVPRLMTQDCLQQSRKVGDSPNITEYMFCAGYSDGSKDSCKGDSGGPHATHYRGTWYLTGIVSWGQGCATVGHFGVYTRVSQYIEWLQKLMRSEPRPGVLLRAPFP
As to the kind of experiment: Binding affinity to f7a/TF complex.

For assay [1], the target named is Coagulation factor VII/tissue factor (Homo sapiens) (UniProt P08709+P13726). As to the kind of experiment: Anticoagulant potency in human plasma by PT assay. In kind it is functional, cell-free. An outline of the steps:
(§1)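 Clotting time measured at 37 °C in human plasma on an automated coagulometer, following the manufacturer's instructions. Tissue-factor-dependent clotting was read by PT. Tissue-factor-independent (intrinsic pathway) clotting was read by aPTT.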

A short description of assay [2]: Anticoagulant potency in human plasma by aPTT assay. The assay is classed as functional. The method, boiled down: as §1
The target in another assay is Coagulation factor X (Homo sapiens, UniProt P00742). As to the kind of experiment: Binding affinity to f10a.
Coagulation factor X, sequence (P00742 41-179 limits assumed): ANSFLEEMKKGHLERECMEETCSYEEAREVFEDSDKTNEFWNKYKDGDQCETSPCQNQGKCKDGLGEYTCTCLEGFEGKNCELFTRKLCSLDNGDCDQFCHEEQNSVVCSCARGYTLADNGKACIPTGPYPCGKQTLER
Coagulation factor X, sequence (P00742 235-488 limits assumed): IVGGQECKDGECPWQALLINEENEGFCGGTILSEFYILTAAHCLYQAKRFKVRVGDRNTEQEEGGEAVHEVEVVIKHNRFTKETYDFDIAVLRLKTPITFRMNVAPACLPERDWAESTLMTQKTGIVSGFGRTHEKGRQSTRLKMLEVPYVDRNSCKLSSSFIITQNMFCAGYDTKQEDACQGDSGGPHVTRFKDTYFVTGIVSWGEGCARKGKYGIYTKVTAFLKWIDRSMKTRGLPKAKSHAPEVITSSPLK
The target of a further assay is Prothrombin (Homo sapiens, UniProt P00734). As to the kind of experiment: Binding affinity to thrombin.
Another assay concerns the target Trypsin (Homo sapiens, UniProt P07477+P07478+P35030). As to the kind of experiment: Binding affinity to trypsin. In kind it is protein assay.

`CC(C)(C(=O)O)c1cc(-c2cccc(CNC(=O)[C@@H](O)Cc3ccccc3)c2)c(O)c(-c2cc3c(N)[nH]ccc-3n2)c1`: the Ki on Coagulation factor VII is 0.015 µM. For the same compound, the 2PT in assay [1] was determined as 6.4 µM. For the same compound, the 2aPTT in assay [2] was 17 µM.

As to `N=C(N)c1ccc2[nH]c(-c3cccc(-c4cc(CNC(N)=O)ccc4O)c3O)nc2c1`, the Ki at Coagulation factor X came to 2.7 µM; on Prothrombin, 90 µM; on Trypsin, 3.6 µM.

With `Nc1[nH]ccc2nc(-c3cccc(-c4cccc(CNC(=O)[C@@H](O)Cc5ccccc5)c4)c3O)cc1-2`, the Ki was 0.081 µM at Coagulation factor VII, 54 µM on Coagulation factor X, 99 µM at Prothrombin and 38 µM at Trypsin. For the same compound, the 2PT in assay [1] came to 12 µM. In addition, the 2aPTT in assay [2] was 22 µM.

`Nc1[nH]ccc2nc(-c3cc(C(=O)O)cc(-c4cccc(CNC(=O)[C@@H](O)Cc5ccccc5)c4)c3O)cc1-2`: the inhibition constant Ki at Coagulation factor VII came to 0.0013 µM. The compound further yielded a 2PT in assay [1] of 4.5 µM. Besides, the 2aPTT in assay [2] amounted to 3.7 µM.

Consider `O=C(NCc1cccc(-c2cccc(-c3cc4c[nH]ccc-4n3)c2O)c1)[C@@H](O)Cc1ccccc1`, for which the Ki on Coagulation factor VII stood at 0.22 µM; at Coagulation factor X, 30 µM; at Prothrombin, 100 µM; on Trypsin, 12 µM.

Take `CC(C)(C(=O)O)c1cc(-c2cccc(CNC(=O)Nc3c(F)cccc3F)c2)c(O)c(-c2cc3c(N)[nH]ccc-3n2)c1`: the inhibition constant Ki at Coagulation factor VII turned out to be 0.0026 µM. The compound further returned a 2PT in assay [1] of 2.4 µM. This compound also returned a 2aPTT in assay [2] greater than 20 µM.

With `CC(C)(C(=O)O)c1cc(-c2cccc(CNC(=O)Nc3ccc(C(=O)O)cc3)c2)c(O)c(-c2cc3c(N)[nH]ccc-3n2)c1`, the Ki on Coagulation factor VII worked out at 0.02 µM. This compound also yielded a 2PT in assay [1] of 5.8 µM. Besides, the 2aPTT in assay [2] was greater than 20 µM.

Source of the values: ChEMBL document CHEMBL1146904, “Potent 4-amino-5-azaindole factor VIIa inhibitors” (Bioorg Med Chem Lett, 2006).
